# ChEMBL document CHEMBL1156783, “Synthesis, biological evaluation, X-ray structure, and pharmacokinetics of aminopyrimidine c-jun-N-terminal kinase (JNK) inhibitors” (J Med Chem, 2010)
# Calls of active or inactive are those of the source. No cut-off for these calls is given here.
# Key:
# [1] = Inhibition of p38 kinase by time resolved fluorescence assay
# Procedure, shortened: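 Commercial recombinant p38 in a homogeneous time-resolved fluorescence biochemical assay run per an earlier protocol. IC50 is the average of three or more experiments.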
# [2] = molecular target: Mitogen-activated protein kinase 8 (Homo sapiens, UniProt P45983); experiment: Inhibition of JNK1 by time resolved fluorescence assay
# [3] = molecular target: Mitogen-activated protein kinase 10 (Homo sapiens, UniProt P53779); experiment: Inhibition of JNK3 by time resolved fluorescence assay
# [4] = Inhibition of c-jun phosphorylation in rat INS-1 cells; format: cell-based; conditions: INS1
# [5] = Inhibition of streptozotocin-induced H2O2 production in rat INS1(823/13) cells treated 30 mins before streptozotocin challenge measured after 4 hrs; format: functional, cell-based
# Procedure, shortened: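 Rat insulinoma INS1 823/13 cells in RPMI 1640 with 10% FBS were plated and left overnight at 37 °C. Compound in DMSO was added 30 min before 4 mM STZ and kept through 4 h of STZ at 37 °C. Cells were loaded with 5 μM CM-H2DCFDA for 1 h, and fluorescence was read at 495/525 nm. Signal was normalized to STZ alone. A 12-point curve was fitted by four-parameter regression over four biological replicates run in duplicate.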
# [6] = molecular target: Dual specificity mitogen-activated protein kinase kinase 7 (Homo sapiens) (UniProt O14733); experiment: Inhibition of MKK7 at 3 uM
# [7] = molecular target: Dual specificity mitogen-activated protein kinase kinase 4 (Homo sapiens) (UniProt P45985); experiment: Inhibition of MKK4 at 3 uM
# [8] = molecular target: Mitogen-activated protein kinase kinase kinase 9 (Homo sapiens) (UniProt P80192); experiment: Inhibition of MLK1 at 3 uM
# Procedure, shortened: (§1)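 Counterscreen in a biochemical panel of 400 kinases. Each kinase was tested at a single inhibitor level of 3 μM, and percent inhibition was recorded.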
# [9] = molecular target: Mitogen-activated protein kinase kinase kinase 10 (Homo sapiens) (UniProt Q02779); experiment: Inhibition of MLK2 at 3 uM; procedure, shortened: as §1
# [10] = molecular target: Mitogen-activated protein kinase kinase kinase 11 (Homo sapiens) (UniProt Q16584); experiment: Inhibition of MLK3 at 3 uM; procedure, shortened: as §1
# [11] = molecular target: Mitogen-activated protein kinase kinase kinase 1 (Homo sapiens) (UniProt Q13233); experiment: Inhibition of MAPK3K1 at 3 uM; procedure, shortened: as §1
# [12] = molecular target: Mitogen-activated protein kinase kinase kinase 2 (Homo sapiens) (UniProt Q9Y2U5); experiment: Inhibition of MAPK3K2 at 3 uM; procedure, shortened: as §1
# [13] = molecular target: Mitogen-activated protein kinase kinase kinase 3 (Homo sapiens) (UniProt Q99759); experiment: Inhibition of MAPK3K3 at 3 uM; procedure, shortened: as §1
# [14] = molecular target: Mitogen-activated protein kinase kinase kinase 4 (Homo sapiens) (UniProt Q9Y6R4); experiment: Inhibition of MAPK3K4 at 3 uM; procedure, shortened: as §1
# [15] = molecular target: Mitogen-activated protein kinase kinase kinase 5 (Homo sapiens) (UniProt Q99683); experiment: Inhibition of ASK1 at 3 uM
# [16] = molecular target: CYP2C9 (Homo sapiens, UniProt P11712); experiment: Inhibition of human CYP2C9 at 10 uM after 15 mins; format: ADME
# [17] = molecular target: CYP2D6 (Homo sapiens, UniProt P10635); experiment: Inhibition of human CYP2D6 at 10 uM after 15 mins; format: ADME
# [18] = molecular target: CYP3A4 (Homo sapiens, UniProt P08684); experiment: Inhibition of human CYP3A4 at 10 uM after 15 mins; format: ADME
# [19] = molecular target: T1, CYP1A2 (Homo sapiens, UniProt P05177); experiment: Inhibition of human CYP1A2 at 10 uM after 15 mins; format: ADME
# T1 sequence (P05177 whole entry): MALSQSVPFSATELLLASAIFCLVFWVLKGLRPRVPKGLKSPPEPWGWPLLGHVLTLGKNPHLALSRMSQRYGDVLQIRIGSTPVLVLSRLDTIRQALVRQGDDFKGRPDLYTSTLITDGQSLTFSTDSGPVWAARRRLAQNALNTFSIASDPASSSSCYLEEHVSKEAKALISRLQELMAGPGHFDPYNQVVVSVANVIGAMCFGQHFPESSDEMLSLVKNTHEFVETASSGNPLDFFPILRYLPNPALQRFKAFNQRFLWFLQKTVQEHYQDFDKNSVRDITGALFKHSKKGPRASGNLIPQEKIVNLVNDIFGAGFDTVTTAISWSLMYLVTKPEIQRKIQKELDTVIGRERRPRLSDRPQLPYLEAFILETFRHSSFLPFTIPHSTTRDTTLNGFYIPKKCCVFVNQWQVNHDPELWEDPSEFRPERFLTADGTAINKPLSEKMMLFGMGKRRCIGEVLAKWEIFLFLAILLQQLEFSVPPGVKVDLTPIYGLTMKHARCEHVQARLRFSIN
# [20] = Metabolic stability in mouse liver microsomes at 1 uM by LC-MS/MS analysis; format: ADME, Microsome
# [21] = tested on: Liver microsomes; experiment: Metabolic stability in rat liver microsomes at 1 uM by LC-MS/MS analysis; format: ADME, Microsome
# [22] = tested on: Liver microsomes; experiment: Metabolic stability in human liver microsomes at 1 uM by LC-MS/MS analysis; format: ADME, Microsome
# [23] = tested on: Plasma; experiment: Protein binding in mouse plasma; format: ADME, cell-free
# [24] = tested on: Plasma; experiment: Protein binding in rat plasma; format: ADME, cell-free
# [25] = tested on: Plasma; experiment: Protein binding in dog plasma; format: ADME, cell-free, Canis lupus familiaris
# [26] = tested on: Plasma; experiment: Protein binding in monkey plasma; format: ADME, cell-free, Macaca mulatta; conditions: rhesus monkey
# [27] = tested on: Plasma; experiment: Protein binding in human plasma; format: ADME, cell-free
# [28] = Plasma clearance in Sprague-Dawley rat at 1 mg/kg, iv and 2 mg/kg, po; format: ADME, organism-based
# Procedure, shortened: (§2)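 Sprague-Dawley rats (n = 3) given 1 mg/kg i.v. and 2 mg/kg oral gavage. Blood was drawn into EDTA at 5, 15, 30 min and 1, 2, 4, 6, 8 h. Plasma proteins were precipitated with acetonitrile and drug was measured by LC-MS/MS. Cmax, AUC, t1/2, CL, Vd and oral bioavailability came from noncompartmental analysis.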
# [29] = Half life in Sprague-Dawley rat at 1 mg/kg, iv and 2 mg/kg, po; format: ADME, organism-based; conditions: in vivo; procedure, shortened: as §2
# [30] = Volume of distribution in Sprague-Dawley rat at 1 mg/kg, iv and 2 mg/kg, po; format: ADME, organism-based; conditions: in vivo; procedure, shortened: as §2
# [31] = AUC in Sprague-Dawley rat at 2 mg/kg, po; format: ADME, organism-based; set-up: dose 2 mg/kg, route oral; conditions: plasma
# [32] = Cmax in Sprague-Dawley rat at 2 mg/kg, po; format: ADME, organism-based; set-up: dose 2 mg/kg, route oral; conditions: in vivo
# [33] = tested on: Rattus norvegicus; experiment: Oral bioavailability in Sprague-Dawley rat at 2 mg/kg; format: ADME, organism-based; conditions: in vivo; procedure, shortened: as §2
# [34] = Selectivity ratio of IC50 for JNK1 over IC50 for p38 kinase
# [35] = Selectivity ratio of IC50 for JNK3 over IC50 for p38 kinase
# [36] = tested on: Jurkat; experiment: Inhibition of IL-2 release in human Jurkat cells at 10 uM; format: functional
# Sequence of CYP3A4 (P08684 whole entry): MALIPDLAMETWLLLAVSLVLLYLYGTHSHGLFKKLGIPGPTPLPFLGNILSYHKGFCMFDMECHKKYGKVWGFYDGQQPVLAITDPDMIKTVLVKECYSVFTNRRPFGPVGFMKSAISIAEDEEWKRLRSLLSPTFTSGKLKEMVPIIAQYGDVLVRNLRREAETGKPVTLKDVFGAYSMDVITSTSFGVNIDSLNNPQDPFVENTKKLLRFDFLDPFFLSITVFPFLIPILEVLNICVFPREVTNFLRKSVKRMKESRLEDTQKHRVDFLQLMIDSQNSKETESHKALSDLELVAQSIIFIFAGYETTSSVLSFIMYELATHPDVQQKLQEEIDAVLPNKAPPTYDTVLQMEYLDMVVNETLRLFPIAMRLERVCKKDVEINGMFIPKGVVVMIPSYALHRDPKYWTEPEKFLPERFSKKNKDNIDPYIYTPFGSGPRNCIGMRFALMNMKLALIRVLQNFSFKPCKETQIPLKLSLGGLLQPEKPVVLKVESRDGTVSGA
# Sequence of Mitogen-activated protein kinase 10 (P53779 whole entry): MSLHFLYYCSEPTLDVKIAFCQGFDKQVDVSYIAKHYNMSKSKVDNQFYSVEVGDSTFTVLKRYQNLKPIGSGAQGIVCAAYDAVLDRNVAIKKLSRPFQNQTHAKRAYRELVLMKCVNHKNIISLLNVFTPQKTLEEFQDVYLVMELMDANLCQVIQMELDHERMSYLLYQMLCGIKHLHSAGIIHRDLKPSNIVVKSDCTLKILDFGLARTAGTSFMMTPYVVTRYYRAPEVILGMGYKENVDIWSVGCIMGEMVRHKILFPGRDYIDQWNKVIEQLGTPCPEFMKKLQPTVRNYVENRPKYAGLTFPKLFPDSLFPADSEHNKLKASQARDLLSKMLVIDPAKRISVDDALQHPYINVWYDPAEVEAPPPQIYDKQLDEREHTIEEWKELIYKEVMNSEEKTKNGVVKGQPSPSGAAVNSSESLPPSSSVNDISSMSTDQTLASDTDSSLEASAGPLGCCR
# Sequence of CYP2C9 (P11712 whole entry): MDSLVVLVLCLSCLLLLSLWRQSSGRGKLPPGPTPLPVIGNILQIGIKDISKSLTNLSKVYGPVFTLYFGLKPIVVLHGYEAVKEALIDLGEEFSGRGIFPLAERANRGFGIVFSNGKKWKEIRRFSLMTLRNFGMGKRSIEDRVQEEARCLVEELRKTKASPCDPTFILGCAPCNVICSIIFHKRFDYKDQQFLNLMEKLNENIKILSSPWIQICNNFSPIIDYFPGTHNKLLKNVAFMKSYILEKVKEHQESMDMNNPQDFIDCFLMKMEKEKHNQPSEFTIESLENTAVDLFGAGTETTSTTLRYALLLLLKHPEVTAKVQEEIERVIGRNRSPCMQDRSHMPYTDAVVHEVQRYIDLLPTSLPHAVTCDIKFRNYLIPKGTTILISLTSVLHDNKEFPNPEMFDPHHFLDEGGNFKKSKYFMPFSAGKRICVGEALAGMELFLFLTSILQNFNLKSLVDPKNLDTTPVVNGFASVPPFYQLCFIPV
# Sequence of CYP2D6 (P10635 whole entry): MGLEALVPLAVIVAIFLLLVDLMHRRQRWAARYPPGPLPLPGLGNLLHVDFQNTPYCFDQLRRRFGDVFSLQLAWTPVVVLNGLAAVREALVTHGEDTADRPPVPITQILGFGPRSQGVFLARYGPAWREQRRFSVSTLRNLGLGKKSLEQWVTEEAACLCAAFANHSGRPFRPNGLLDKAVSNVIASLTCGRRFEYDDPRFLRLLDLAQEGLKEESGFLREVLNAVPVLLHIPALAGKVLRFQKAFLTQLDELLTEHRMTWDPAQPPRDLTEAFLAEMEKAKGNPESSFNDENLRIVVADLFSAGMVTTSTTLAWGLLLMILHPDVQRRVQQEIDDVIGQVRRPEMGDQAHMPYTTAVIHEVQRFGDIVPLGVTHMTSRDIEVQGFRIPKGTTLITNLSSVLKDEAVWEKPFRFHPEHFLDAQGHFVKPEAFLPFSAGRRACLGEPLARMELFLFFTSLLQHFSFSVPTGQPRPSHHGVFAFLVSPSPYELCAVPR
# Sequence of Mitogen-activated protein kinase 8 (P45983 whole entry): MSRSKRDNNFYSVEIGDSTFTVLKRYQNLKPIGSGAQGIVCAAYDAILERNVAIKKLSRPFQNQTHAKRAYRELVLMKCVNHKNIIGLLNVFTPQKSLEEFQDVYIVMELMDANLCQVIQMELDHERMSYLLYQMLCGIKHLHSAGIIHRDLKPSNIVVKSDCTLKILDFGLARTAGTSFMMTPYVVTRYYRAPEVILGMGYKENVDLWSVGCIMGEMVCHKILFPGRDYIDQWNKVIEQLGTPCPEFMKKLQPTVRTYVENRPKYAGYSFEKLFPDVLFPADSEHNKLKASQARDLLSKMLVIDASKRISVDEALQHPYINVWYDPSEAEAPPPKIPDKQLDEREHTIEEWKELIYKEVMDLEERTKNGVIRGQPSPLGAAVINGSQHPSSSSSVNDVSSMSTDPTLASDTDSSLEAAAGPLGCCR
# Sequence of Mitogen-activated protein kinase kinase kinase 4 (Homo sapiens) (Q9Y6R4 whole entry): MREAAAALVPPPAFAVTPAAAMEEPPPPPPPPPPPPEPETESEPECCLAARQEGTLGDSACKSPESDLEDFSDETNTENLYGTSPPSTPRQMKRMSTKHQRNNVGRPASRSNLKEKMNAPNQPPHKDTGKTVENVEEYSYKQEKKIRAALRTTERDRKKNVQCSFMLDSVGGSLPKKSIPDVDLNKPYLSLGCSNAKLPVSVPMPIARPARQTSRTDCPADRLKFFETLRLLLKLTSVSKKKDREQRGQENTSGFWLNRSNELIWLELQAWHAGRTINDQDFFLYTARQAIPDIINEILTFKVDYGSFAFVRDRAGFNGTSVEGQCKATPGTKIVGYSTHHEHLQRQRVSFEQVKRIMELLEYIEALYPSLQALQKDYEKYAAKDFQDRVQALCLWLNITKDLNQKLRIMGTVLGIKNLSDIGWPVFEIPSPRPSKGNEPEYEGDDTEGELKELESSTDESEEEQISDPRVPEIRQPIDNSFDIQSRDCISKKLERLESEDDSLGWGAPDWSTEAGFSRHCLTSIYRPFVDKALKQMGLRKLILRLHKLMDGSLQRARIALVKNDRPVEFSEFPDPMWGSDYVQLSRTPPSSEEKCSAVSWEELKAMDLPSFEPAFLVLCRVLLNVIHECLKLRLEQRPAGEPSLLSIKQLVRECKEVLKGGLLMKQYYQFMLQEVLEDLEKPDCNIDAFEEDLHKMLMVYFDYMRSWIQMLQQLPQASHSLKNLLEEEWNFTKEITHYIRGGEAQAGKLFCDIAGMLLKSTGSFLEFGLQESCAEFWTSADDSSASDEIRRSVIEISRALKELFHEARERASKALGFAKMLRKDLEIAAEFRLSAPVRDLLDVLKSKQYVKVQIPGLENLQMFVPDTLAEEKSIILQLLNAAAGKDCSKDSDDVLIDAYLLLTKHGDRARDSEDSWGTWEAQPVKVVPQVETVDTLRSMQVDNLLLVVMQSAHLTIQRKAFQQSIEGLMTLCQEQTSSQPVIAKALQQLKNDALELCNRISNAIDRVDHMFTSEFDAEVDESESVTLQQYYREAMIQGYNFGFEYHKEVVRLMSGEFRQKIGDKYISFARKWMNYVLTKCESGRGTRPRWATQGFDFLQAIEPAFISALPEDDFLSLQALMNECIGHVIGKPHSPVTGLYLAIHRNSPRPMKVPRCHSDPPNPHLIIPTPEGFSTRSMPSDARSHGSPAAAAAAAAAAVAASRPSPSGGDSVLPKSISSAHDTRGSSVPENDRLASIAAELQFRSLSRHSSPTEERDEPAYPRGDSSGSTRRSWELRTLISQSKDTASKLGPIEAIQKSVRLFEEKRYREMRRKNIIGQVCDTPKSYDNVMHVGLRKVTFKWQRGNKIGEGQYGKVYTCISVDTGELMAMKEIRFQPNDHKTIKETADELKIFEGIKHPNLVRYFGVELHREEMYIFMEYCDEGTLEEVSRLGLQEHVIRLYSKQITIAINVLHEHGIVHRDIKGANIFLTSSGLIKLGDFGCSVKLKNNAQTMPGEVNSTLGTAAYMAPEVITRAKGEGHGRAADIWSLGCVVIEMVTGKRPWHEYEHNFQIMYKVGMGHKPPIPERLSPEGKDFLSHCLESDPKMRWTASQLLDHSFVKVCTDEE
# Sequence of Mitogen-activated protein kinase kinase kinase 10 (Homo sapiens) (Q02779 whole entry, looked up): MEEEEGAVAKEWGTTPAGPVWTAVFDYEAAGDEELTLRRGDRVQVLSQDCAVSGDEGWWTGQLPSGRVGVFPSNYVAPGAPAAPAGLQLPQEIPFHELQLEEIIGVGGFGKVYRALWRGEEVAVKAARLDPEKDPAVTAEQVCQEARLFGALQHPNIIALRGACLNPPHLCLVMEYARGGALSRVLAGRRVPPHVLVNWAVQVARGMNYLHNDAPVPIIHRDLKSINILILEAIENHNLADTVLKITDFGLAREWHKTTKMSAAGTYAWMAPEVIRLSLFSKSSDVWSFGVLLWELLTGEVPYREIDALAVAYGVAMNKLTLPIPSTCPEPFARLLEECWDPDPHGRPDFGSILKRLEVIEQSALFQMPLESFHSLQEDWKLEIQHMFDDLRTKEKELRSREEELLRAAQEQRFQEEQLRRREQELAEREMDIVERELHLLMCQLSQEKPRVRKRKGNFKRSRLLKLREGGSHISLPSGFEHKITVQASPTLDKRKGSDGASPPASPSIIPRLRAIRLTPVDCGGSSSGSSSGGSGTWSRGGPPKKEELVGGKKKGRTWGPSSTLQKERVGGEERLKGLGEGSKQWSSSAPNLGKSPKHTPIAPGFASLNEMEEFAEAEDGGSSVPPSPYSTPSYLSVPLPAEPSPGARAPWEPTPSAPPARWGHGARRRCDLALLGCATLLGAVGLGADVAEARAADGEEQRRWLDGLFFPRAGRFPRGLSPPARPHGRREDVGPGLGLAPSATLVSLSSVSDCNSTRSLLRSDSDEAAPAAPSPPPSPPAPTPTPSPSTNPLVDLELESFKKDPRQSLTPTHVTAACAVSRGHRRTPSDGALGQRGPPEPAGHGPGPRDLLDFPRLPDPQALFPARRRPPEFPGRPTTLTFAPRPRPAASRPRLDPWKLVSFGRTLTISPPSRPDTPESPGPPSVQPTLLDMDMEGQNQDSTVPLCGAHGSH
Compound,IC50 [1] [nM],IC50 [2] [nM],IC50 [3] [nM],IC50 [4] [nM],"inhibition at 0.25 h, 10 µM [16] [%]","inhibition at 0.25 h, 10 µM [17] [%]","inhibition at 0.25 h, 10 µM [18] [%]","inhibition at 0.25 h, 10 µM [19] [%]",Stability [20] [min],Stability [21] [min],Stability [22] [min],clearance [28] [mL/min/kg],half-life [29] [h],Vd [30] [L/kg],AUC [31] [µM·h],Cmax [32] [nM],F [33] [%],further results
NC(=O)c1ccc(Nc2nccc(-c3ccccc3)n2)cc1,> 20000,,,,,,,,,,,,,,,,,
CS(=O)(=O)Nc1ccc(-c2ccnc(Nc3ccc(-n4ccnn4)cc3)n2)cc1,> 20000,16,4,210,,,,,,,,,,,,,,
Fc1cc(-c2cc[nH]/c(=N/c3ccc(-n4cnc(N5CCOCC5)n4)cc3)n2)cc(N2CCOCC2)c1,> 20000,,,54,,,,,,,,,,,,,,IC50 [5]: 0.81 nM; Activity [6]: inactive; Activity [7]: inactive; Activity [8]: inactive; Activity [9]: inactive; Activity [10]: inactive; Activity [11]: inactive; Activity [12]: inactive; Activity [13]: inactive; Activity [14]: inactive; Activity [15]: inactive
Fc1cc(-c2ccnc(Nc3ccc(-n4cnc(N5CCOCC5)n4)cc3)n2)cc(N2CCOCC2)c1,,99,,,75,4,89,70,21,41,26,20,2.4,2.5,1.4,300,45,PPB [23]: 92%; PPB [24]: 98%; PPB [25]: 96%; PPB [26]: 96%; PPB [27]: 92%
Cc1ncn(-c2ccc(Nc3nccc(-c4cc(C#N)cc(N5CCOCC5)c4)n3)cc2)n1,> 20000,54,79,89,,,,,,,,,,,,,,Ratio IC50 [34]: > 135; Ratio IC50 [35]: > 135
CS(=O)(=O)Nc1ccc(-c2ccnc(Nc3ccc(S(N)(=O)=O)cc3)n2)cc1,> 20000,,,,,,,,,,,,,,,,,
N#C/C(=C1/Nc2ccccc2S1)c1ccnc(NCCc2cccnc2)n1,,,,,,,,,,,,,,,,,,inhibition at 10 µM [36]: 90%
c1cc(-c2ccnc(Nc3ccc(-n4ccnn4)cc3)n2)cc(N2CCOCC2)c1,> 20000,123,365,,,,,,,,,,,,,,,
N#Cc1cc(-c2ccnc(Nc3ccc(-n4cnc(-c5ccccn5)n4)cc3)n2)cc(N2CCOCC2)c1,> 20000,39,79,,-2,-4,33,15,51,47,29,3,3,0.6,5.9,500,27,
CN1CCN(c2ncn(-c3ccc(Nc4nccc(-c5cc(F)cc(N6CCOCC6)c5)n4)cc3)n2)CC1,> 20000,102,133,260,,,,,,,,,,,,,,
Cn1nnc(-c2ccc(Nc3nccc(-c4cc(C#N)cc(N5CCOCC5)c4)n3)cc2)n1,> 20000,45,140,,7,10,15,-1,26,11,17,44,1.9,3.3,0.24,70,14,
Cc1ncn(-c2ccc(Nc3nccc(-c4cccc(N5CCOCC5)c4)n3)cc2)n1,> 20000,113,390,281,43,4,48,39,5,17,18,10,0.8,0.4,2,950,25,
c1cncc(-c2ncn(-c3ccc(Nc4nccc(-c5cccc(N6CCOCC6)c5)n4)cc3)n2)c1,> 20000,97,,,,,,,,,,,,,,,,
